Test results: publication PMC3683132 (ACS chemical biology, 2013)

Legend:
[1] = tested on: (CUG)960 foci in HeLa cells transfected with DMPK-CUG960 and GFP-MBNL1; test: FISH / confocal microscopy of ribonuclear foci in fixed DM1 cell model; assay type: cell-based; conditions: 50 µM, 48 h
Summary of the method: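 HeLa cells (ca. 120,000/well, on coverslips) were co-transfected next day at 70–80% confluence with 500 ng DMPK–CUG960 (or CUG0 control) and 500 ng GFP-MBNL1 plasmids using Lipofectamine. After 4 h the medium was changed and test compound added (20–100 µM) for two days; 50 µM spermine served as the control compound. Cells were fixed (4% PFA), permeabilized and probed with Cy3-(CAG)10 for 2 h at 37 °C. Nuclei were stained with TO-PRO-3 and scored by confocal microscopy; results are mean ± standard error of ≥3 independent experiments with two-tailed p-values.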

[2] = tested on: insulin receptor (IR) pre-mRNA alternative splicing; test: IR splicing assay; assay type: cell-based; conditions: 50 µM, DM1 cell model

NCCCNCCCCNCCCN [spermine, reference compound]
effect on (CUG)960 foci [1]: no effect
effect on the IR mis-splicing [2]: no effect
